Measurements: ChEMBL document CHEMBL2086379, “Novel pyrimidopyrimidine derivatives for inhibition of cellular proliferation and motility induced by h-prune in breast cancer” (Eur J Med Chem, 2012)
Activity calls are given as the source filed them. The rule behind the calls is not given here.

Tests used:
[1] = target: T1, Exopolyphosphatase PRUNE1 (Homo sapiens, UniProt Q86TP1); assay: Inhibition of purified human prune assessed as reduction of cAMP-phosphodiesterase activity by SPA
T1 sequence (Q86TP1 whole entry): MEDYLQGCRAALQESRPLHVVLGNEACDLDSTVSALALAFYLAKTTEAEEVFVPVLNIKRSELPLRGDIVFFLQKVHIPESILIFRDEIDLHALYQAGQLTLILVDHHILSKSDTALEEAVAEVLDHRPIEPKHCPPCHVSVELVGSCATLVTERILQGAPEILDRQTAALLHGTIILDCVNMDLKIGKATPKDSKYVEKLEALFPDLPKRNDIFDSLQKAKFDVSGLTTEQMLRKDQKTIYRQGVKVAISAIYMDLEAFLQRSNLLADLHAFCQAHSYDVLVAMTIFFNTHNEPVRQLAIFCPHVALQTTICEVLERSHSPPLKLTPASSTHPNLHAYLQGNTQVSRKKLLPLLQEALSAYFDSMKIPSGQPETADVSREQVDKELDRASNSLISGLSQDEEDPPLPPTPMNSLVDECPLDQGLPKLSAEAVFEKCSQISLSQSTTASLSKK

[2] = species: Homo sapiens; assay: Inhibition of cell motility in human MDA-MB-231T cells expressing human-prune at 8 uM by 2D cell migration assay; format: functional, cell-based
[3] = target: T2, Exopolyphosphatase PRUNE1 (Homo sapiens) (UniProt Q86TP1); assay: Inhibition of human prune expressed in human MDA-435-c100 cells at 1 uM assessed as reduction of cAMP-phosphodiesterase activity using whole cell protein extracts by SPA; format: cell-based
T2 sequence (whole entry): T1 sequence (Q86TP1 whole entry)

[4] = species: Homo sapiens; assay: Inhibition of cell proliferation of human MDA-MB-231T cells expressing human-prune assessed as cell index levels at 50 uM measured 5 hrs post dose by xCelligence system based real time cell analysis method; format: functional
Summary of the method: (§1)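 Compound or DMSO added once when cell index reached 1.0–1.2 (50–60% confluence). CI read every 5 min for up to 54–56 h at 37 °C, 5% CO2, normalised to time of addition. Compounds at 50 µM (dose-response runs also 100 µM). Two independent experiments; Student's t test.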

[5] = Inhibition of cell proliferation of human MDA-MB-231T cells expressing human-prune assessed as cell index levels at 50 uM measured 24 hrs post dose by xCelligence system based real time cell analysis method (reference value: 1.777 cell index); format: functional; summary of the method: as §1
[6] = species: Homo sapiens; assay: Inhibition of cell proliferation of human MDA-MB-231T cells expressing human-prune assessed as cell index levels at 50 uM measured 9 to 54 hrs post dose by xCelligence system based real time cell analysis method; format: functional; summary of the method: as §1
[7] = target: T1, Exopolyphosphatase PRUNE1; assay: Inhibition of human prune assessed as reduction of cAMP-phosphodiesterase activity

Compound | IC50 [1] | inhibition [2] | inhibition [3] | inhibition [4] | Activity [5] | inhibition [6] | IC50 [7]
COc1ccc(CNc2nc(N(CCO)CCO)nc3c(NCc4ccc(OC)cc4)nc(N(CCO)CCO)nc23)cc1 | 210 nM | Active | Active | inactive | 1.185 | – | –
OCCN(CCO)c1nc(N2CCCCC2)c2nc(N(CCO)CCO)nc(N3CCCCC3)c2n1 [DIPYRIDAMOLE] | – | Active | – | inactive | 1.472 | Active | 780 nM
